Sampled rows, rich in hits. Any-hit rate of the full collection: about 2.3%.
TRPC6 act – mouse TRPC6 channel activation. Q61143. HEK293-TRPC6 membrane potential dye fluorescence; hits give high values. B-score at 10 µM. 310,000 tested, 0.13% active. AID 2550;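 active means B-score of the integrated fluorescence ratio above library mean plus 3 SD, and starting fluorescence ratio within library mean plus 5 SD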;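 further: higher score means more depolarization so channel activation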
TRPC6 inh – blocks the mouse TRPC6 cation channel; Q61143; HEK293-TRPC6, membrane potential dye, ACh-evoked depolarization; hits give low values; B-score at 10 µM; 310,000 tested, 1.1% active; AID 2553;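 active means B-score under library mean minus 3 SD, initial fluorescence not abnormally high, positive integrated signal ratio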;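 further: B-score derived from integrated fluorescence ratio over the kinetic read; more negative B-score means stronger inhibition of depolarization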
TRPC4 PAM – TRPC4 (mouse) allosteric potentiation. Q9QUQ5. HEK293 TRPC4beta/mu-opioid, DAMGO EC20, Fluo-4 Ca2+ flux; hits give high values. B-score at 10 µM. 310,000 tested, 0.42% active. AID 2227;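 active means B-score of calcium response area above 5 SD of library B-scores, with initial fluorescence ratio within 5 SD of library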;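 further: B-score of integrated fluorescence ratio over time as area under calcium response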
Target sequence (Q9QUQ5 whole entry, looked up): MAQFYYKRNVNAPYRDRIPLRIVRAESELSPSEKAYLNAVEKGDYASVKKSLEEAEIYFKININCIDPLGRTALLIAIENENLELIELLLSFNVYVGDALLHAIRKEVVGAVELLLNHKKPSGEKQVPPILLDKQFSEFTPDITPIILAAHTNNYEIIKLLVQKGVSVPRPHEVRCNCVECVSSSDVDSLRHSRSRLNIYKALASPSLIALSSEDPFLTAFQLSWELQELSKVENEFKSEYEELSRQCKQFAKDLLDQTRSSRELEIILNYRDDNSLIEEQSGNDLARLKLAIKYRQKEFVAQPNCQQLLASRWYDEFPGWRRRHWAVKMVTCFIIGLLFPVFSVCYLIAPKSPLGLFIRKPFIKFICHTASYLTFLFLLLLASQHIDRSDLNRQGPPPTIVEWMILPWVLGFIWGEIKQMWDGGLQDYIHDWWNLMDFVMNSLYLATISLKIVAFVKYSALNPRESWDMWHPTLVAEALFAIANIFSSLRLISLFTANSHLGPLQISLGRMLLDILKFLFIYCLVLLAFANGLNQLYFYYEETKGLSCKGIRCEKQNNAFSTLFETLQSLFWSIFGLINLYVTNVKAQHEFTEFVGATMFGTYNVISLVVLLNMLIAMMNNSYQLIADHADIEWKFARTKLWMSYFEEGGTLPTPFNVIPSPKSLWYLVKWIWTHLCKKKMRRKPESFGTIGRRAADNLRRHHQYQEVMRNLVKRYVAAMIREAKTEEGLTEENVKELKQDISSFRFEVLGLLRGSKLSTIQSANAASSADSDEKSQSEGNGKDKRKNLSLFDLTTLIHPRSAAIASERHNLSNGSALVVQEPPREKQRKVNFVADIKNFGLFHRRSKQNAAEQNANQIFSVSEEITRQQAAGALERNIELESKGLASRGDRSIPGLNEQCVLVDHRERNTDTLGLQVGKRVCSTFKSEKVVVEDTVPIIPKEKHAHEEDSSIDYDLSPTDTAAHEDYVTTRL
TRPC4 act – TRPC4 (mouse) channel activation; Q9QUQ5; B-score at 10 µM; HEK293 TRPC4beta/mu-opioid, Fluo4 calcium fluorescence; hits give high values; 310,000 tested, 0.49% active;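 active means B-score above 5 SD of library B-scores, and initial fluorescence ratio not above library mean plus 5 SD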;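 further: positive B-score marks a calcium rise read as TRPC4 activation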
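Assay system – TRPC4beta and mu-opioid receptor HEK293 stable cells · Measured by – Fluo4 fluorescence, kinetic · Schedule – dye loading 45 min room temperature, 110 s kinetic read · Read-out – B-scored integrated calcium fluorescence ratio · Controls – buffer and maximal DAMGO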
TRPC4 inh – inhibitors of mouse TRPC4 channel; HEK293 TRPC4beta/mu-opioid, DAMGO-evoked Fluo4 calcium flux; hits give low values; AID 2247; B-score at 10 µM; 300,000 tested, 0.39% active; Q9QUQ5;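 active means B-score over 3 SD under the library average, no early fluorescence shift, positive overall ratio signal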
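System: stable TRPC4beta/mu-opioid receptor HEK293 cells; Dosing: single-point compound dosing; Measured by: Fluo4 Ca2+ flux fluorescence; Read-out basis: per-well B score of integrated baseline-normalized Fluo4 ratio.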
TRPC4 sel inh 2 – second selectivity test of TRPC6 inhibitors: effect on mouse TRPC4 | shares compounds with TRPC6 inh | 920 tested, 42% active | HEK293 TRPC4/MOR, membrane potential dye fluorescence; channel activated by saturating DAMGO dose | inhibition, % at 10 µM;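 active means compounds whose fluorescence signal differed from control wells by over 3 SD, either direction, in both duplicate plates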
TRPC4 spec – selectivity of TRPC6 inhibitors: effect on mouse TRPC4; HEK293 TRPC4/mu-opioid, membrane potential fluorescence; 920 tested, 61% active; AID 2777; shares compounds with TRPC6 inh; activity change, negative = inhibition, % at 10 µM;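 active means rise or fall in signal beyond 3 SD of buffer-only wells in both replicate plates, either sign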;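 further: integrated kinetic ratio of fluorescence range over baseline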
HEK293 MPD ctr 2-1 – second counter-screen for TRPC6 inhibitors: parental HEK293 cells. shares compounds with TRPC6 inh. parental HEK293 membrane potential dye fluorescence; maximal acetylcholine challenge after compound addition. signal change vs control, % at 10 µM. 920 tested, 31% active. AID 2779;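 active means membrane potential signal moving either way by over 3 SD of the maximum-effect control, in both duplicate plates, meaning non-specific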
HEK293 MPD ctr-1 – checks TRPC6 inhibitor effects in parental HEK293 cells; shares compounds with TRPC6 inh; AID 2780; 920 tested, 60% active; parental HEK293 membrane potential dye fluorescence; membrane potential signal change, % at 10 µM;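 active means membrane potential signal shifting up or down by more than 3 SD of buffer-only wells, on both duplicate plates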
HEK293 MPD ctr-2 – checks TRPC6 modulator effects in parental HEK293 cells; membrane potential dye fluorescence; AID 488924; membrane potential signal change, % at 10 µM; shares compounds with TRPC6 inh; 2,400 tested, 51% active;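 active means membrane potential signal moves up or down beyond 5 SD from buffer-only wells, on both duplicate plates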
HEK293 MPD ctr 2-2 – second counter-screen for TRPC6 modulators: effect in parental HEK293 cells; AID 488926; shares compounds with TRPC6 inh; inhibition, % at 10 µM; 2,400 tested, 14% active; membrane potential dye fluorescence; after compound, maximal acetylcholine stimulation;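 active means membrane potential signal drops by more than 5 SD from the mean control signal, in both duplicate plates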;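 further: plate controls were acetylcholine ECmax control wells for no effect and buffer only wells for full effect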
TRPC4 ctr mod – mouse TRPC4 off-target activity of TRPC6 modulators. shares compounds with TRPC6 inh. HEK293 TRPC4/mu-opioid, membrane potential fluorescence. percent change from control (negative = decrease, positive = increase), % at 10 µM. 2,400 tested, 69% active;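 active means membrane potential signal moved up or down beyond 5 SD of buffer control wells, in both duplicate plates, actives on both sides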;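 further: plate controls were assay buffer wells for no effect and DAMGO maximal-effect wells for full effect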
TRPC4/MOR inh 2 – second check of whether TRPC6 modulators also affect mouse TRPC4. shares compounds with TRPC6 inh. HEK293 TRPC4/mu-opioid, membrane potential dye fluorescence; stimulated with maximal-effect DAMGO. inhibition, % at 10 µM. 2,400 tested, 55% active;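 active means drop in membrane potential signal beyond 5 SD of the control wells in both duplicate plates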;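 further: TRPC4 counter screen for TRPC6 hits run under conditions tuned for TRPC6 not TRPC4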
TRPC6 block conf – mouse TRPC6 inhibitor confirmation | shares compounds with TRPC6 inh | HEK293-TRPC6, membrane potential dye, ACh-evoked depolarization | inhibition, % at 10 µM | 3,300 tested, 43% active | AID 488960;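 active means fluorescence ratio falls more than 5 SD below the full-stimulation control mean, in both duplicate runs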;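 further: integrated fluorescence ratio of peak minus minimum over baseline after agonist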
TRPC6 act conf – mouse TRPC6 activator confirmation; shares compounds with TRPC6 inh; HEK293-TRPC6 membrane potential dye fluorescence, FDSS; activation, % at 10 µM; 2,800 tested, 11% active;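 active means ratio signal rise beyond 5 SD above unstimulated control wells' mean, seen in both duplicate runs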;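 further: plate controls were buffer EC0 wells for no effect and acetylcholine ECmax response for full effect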
Starred values were filed as active, the others as inactive; i = inactive; . = no result given.

SMILES	TRPC6 act	TRPC6 inh	TRPC4 PAM	TRPC4 act	TRPC4 inh	HEK293 MPD ctr-2	HEK293 MPD ctr 2-2	TRPC4 ctr mod	TRPC4/MOR inh 2	TRPC6 block conf	TRPC6 act conf	others
Cc1ccc(O)c(Nc2c3ccccc3nc3ccccc23)c1	i	-5.59*	i	i	i	-92.0%*	i	-18.5%*	60.0%*	i	i
COc1cc(/C=N/NC(=O)c2cc(-c3ccccc3)sc2N)cc(OC)c1OC	i	-5.01*	i	i	i	i	i	i	53.0%*	44.0%*	i
COc1ccc(C2(C)NC(=O)N(CC(=O)Nc3cccnc3Cl)C2=O)cc1 (stereo not drawn)	i	i	i	i	i	.	.	.	.	.	.
CC(C)(C)n1nnnc1C(c1ccc2ncccc2c1)N1CCC(O)CC1 (stereo not drawn)	i	i	i	i	i	.	.	.	.	.	.
COCCNC(=O)C(=O)N/N=C/c1ccccc1C(F)(F)F	i	i	i	i	i	.	.	.	.	.	.
COc1ccc(/C=N/n2c(C)nc3ccccc3c2=O)cc1OC	i	-6.27*	i	i	i	i	i	i	i	i	i
O=C(Nc1ccc(O)cc1)/C(=C\C=C\c1ccccc1)NC(=O)c1ccccc1	i	-5.63*	i	i	i	i	i	i	37.0%*	i	i
COc1cc([N+](=O)[O-])ccc1NC(=O)Nc1cnccn1	i	-5.51*	i	i	i	i	i	76.5%*	90.5%*	58.5%*	.
O=C(Nc1ccccc1)O[C@@H]1C[C@H]2CCC(=O)N3CC[C@@H](C1)[C@@H]23	i	i	i	i	i	.	.	.	.	.	.
CCN(CC)C(=O)N1CCn2c(nc3ccccc32)C1	i	-5.47*	i	i	i	i	i	11.5%*	i	i	i
COC(=O)C1CCN(C2=C(NS(=O)(=O)c3ccc(Cl)cc3)C(=O)c3ccccc3C2=O)CC1	i	-6.86*	i	i	i	.	.	.	.	i	i	TRPC4 sel inh 2=80.0%*;TRPC4 spec=-17.9%*;HEK293 MPD ctr 2-1=i;HEK293 MPD ctr-1=-249.5%*
CCC1CCCCN1C(=O)c1sc2nc(C)nc(N(CC)CC)c2c1C (stereo not drawn)	i	i	i	i	i	.	.	.	.	.	.
COc1cc(NC(=O)CSCC(=O)Nc2cccc(C(F)(F)F)c2)c(Cl)cc1Cl	i	-7.31*	i	i	i	.	.	.	.	i	i	TRPC4 sel inh 2=i;TRPC4 spec=i;HEK293 MPD ctr 2-1=i;HEK293 MPD ctr-1=i
Cn1c(/C=C/c2ccccc2)nc2ccccc21	i	-7.92*	i	i	i	.	.	.	.	i	i	TRPC4 sel inh 2=23.0%*;TRPC4 spec=3.3%*;HEK293 MPD ctr 2-1=i;HEK293 MPD ctr-1=-204.0%*
OCc1cn(-c2ccccc2)nc1-c1ccc(Br)cc1	i	i	i	i	i	.	.	.	.	.	.
Cc1c(CCOC(=O)c2ccc([N+](=O)[O-])cc2)sc[n+]1CC(=O)c1ccccc1	i	-7.41*	i	i	-6*	-262.0%*	i	-40.5%*	35.5%*	39.5%*	i
COc1ccccc1NC(=O)Nc1cnccn1	i	i	i	i	i	.	.	.	.	.	.
CCOC(=O)C1(CCc2ccccc2)CCN(Cc2nccn2CC)CC1	i	i	i	i	i	.	.	.	.	.	.
Cc1c(C=N)c(O)n(C)c(=O)c1C#N	i	i	i	i	i	.	.	.	.	.	.
CCOc1ccc(N(CC(=O)NCCSCc2ccccc2)S(=O)(=O)c2ccccc2)cc1	i	i	i	i	i	.	.	.	.	.	.
Cc1cc(N2CCOCC2)c2c(N)c(Br)cc(C)c2n1	i	-5.12*	i	i	i	-301.0%*	i	-57.0%*	42.5%*	i	i
COc1ccccc1N1CCN(C(c2cccs2)C(C)NC(=O)c2cccnc2)CC1 (stereo not drawn)	i	i	i	i	i	.	.	.	.	.	.
OCC1(CCc2ccccc2)CCN(C/C=C/c2ccccc2)CC1	i	i	i	i	i	.	.	.	.	.	.
COc1ccc(C(=O)NC(=S)Nc2ccc(N3CCOCC3)c(Cl)c2)cc1[N+](=O)[O-]	i	i	i	i	i	.	.	.	.	.	.
COc1ccc(-n2nc(C(=O)c3cccs3)cc(-c3nc4ccccc4[nH]3)c2=N)cc1	i	-9.74*	i	i	i	.	.	.	.	60.6%*	i	TRPC4 sel inh 2=46.0%*;TRPC4 spec=-21.9%*;HEK293 MPD ctr 2-1=37.0%*;HEK293 MPD ctr-1=-238.5%*
CN1CCN(C2=Nc3cc(Cl)ccc3Nc3ccccc32)CC1	i	-6.89*	i	i	i	.	.	.	.	i	i	TRPC4 sel inh 2=i;TRPC4 spec=i;HEK293 MPD ctr 2-1=-2.0%*;HEK293 MPD ctr-1=i
COc1ccc(CCNC(=O)C2=CCN(S(=O)(=O)c3ccc(F)cc3)CC2)cc1OC	i	i	i	i	i	.	.	.	.	.	.
CCN(CC)CCNC(C(=O)Nc1cccc(C(C)=O)c1)c1ccccc1 (stereo not drawn)	i	-6.76*	i	i	i	i	i	i	i	i	i

Assay outcomes (PubChem BioAssay)
